These results are taken from paper PMC6663923 (Acta Pharmaceutica Sinica. B, 2019).

The target in assay [1] is T1, recombinant LSD1 (Homo sapiens, UniProt O60341). Put plainly: Reversibility analysis. In kind it is biochemical. The conditions noted are these: 80-fold dilution. The procedure, abridged:
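Recombinant LSD1 (2.5 μg) was preincubated for 1 h with the test compound (312.5 μmol/L), a reference inhibitor (600 μmol/L) or DMSO. Aliquots were then diluted 80-fold into HRP-coupled assay solution containing substrate and coupling reagents, and residual demethylase activity was measured.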

Assay [2] has as its target T1, recombinant LSD1. Put plainly: LSD1 enzymatic assay. The class given is biochemical.
In assay [3] the test system is glioma stem cells (GSCs). The conditions noted are these: cited from earlier work.

Read-outs that look alike come from different tables or passages of the source. Where only a bound is given, the exact number is not on record here.

Consider `O=C(O)c1ccc(CN2CCC(CN[C@@H]3C[C@H]3c3ccccc3)CC2)cc1` [GSK2879552], for which the “reversibility of LSD1 inhibition (in words)” value in assay [1] is listed as “failed to recover the activity of LSD1”. `CCCSc1nc(Sc2nc3ccccc3s2)c2nnn(CCOCCO)c2n1` [Compound 8l]: the “LSD1 inhibitory effect (in words)” value in assay [2] (recombinant LSD1) is “moderate inhibitory effect”. On to `C#CCSc1nc(Sc2nnnn2-c2ccccc2)c2nnn(Cc3ccc(OC)cc3)c2n1` [Compound 15y], for which the IC50 in assay [2] (LSD1 IC50, recombinant LSD1) is 140 nM. For `C#CCSc1nc(Sc2nnnn2-c2ccccc2)c2nnn(Cc3ccc(C(C)C)cc3)c2n1` [Compound 15x], the IC50 in assay [2] (read-out: LSD1 IC50, recombinant LSD1) was 55 nM. Take `OCCNc1cc(Sc2nnnn2-c2ccccc2)nc(SCc2ccccc2)n1` [Compound 22b, 2-((2-(Benzylthio)-6-((1-phenyl-1H-tetrazol-5-yl)thio)pyrimidin-4-yl)amino)ethan-1-ol]: the IC50 in assay [2] (LSD1 IC50, recombinant LSD1) was more than 10000 nM.

Turning to `NC1CC1c1cccc(OCC[C@H](NC(=O)c2ccccc2)C(=O)NCc2ccccc2)c1` (stereo partly drawn) [NCL-1], the “cell viability of GSCs (in words)” value in assay [3] is on record as “significantly reduced the cell viability”.

The IC50 is the concentration needed to halve the response being measured.
